pKi: −log10 of the molar value.

Assay [1] can be described thus: Displacement of [125I]TZDM from amyloid beta (1 to 40) aggregates after 2 hrs by gamma counting. The procedure, abridged: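 Competition binding against [125I]TZDM as radiolabeled standard, using Aβ1–40 aggregates; run in triplicate, results as mean ± SD.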
Assay [2] is described as follows: Binding affinity to amyloid beta fibrils. In short, it runs like this: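 Competitive binding to Aβ1–40 aggregates, with [125I]TZDM as the radiolabeled reference ligand displaced by unlabeled test compound. Run in triplicate and reported as mean ± SD.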

Compound `Cc1ccc2c(ccn2C(=O)/C=C/c2ccccc2)c1` showed a negative logarithm of the Ki (pKi) in assay [1] of 6.89.
`O=C(/C=C/c1ccccc1)n1ccc2cc(F)ccc21`: in assay [1], the pKi was 7.49.
`O=C(/C=C/c1ccccc1)n1ccc2cc(Cl)ccc21`: in assay [1], the pKi was 7.44.
Regarding `COc1ccc(/C=C/C(=O)n2ccc3cc(Cl)ccc32)cc1`, the pKi in assay [1] was 7.74. Against the preceding compound, the pKi is 0.30 log units higher.
In assay [1], `O=C(/C=C/c1ccccc1)n1ccc2cc(O)ccc21` gave a pKi of 7.67. This pKi and that of the compound before are within 0.2 log units of each other.
`COc1ccc(/C=C/C(=O)n2ccc3cc(C)ccc32)cc1` had a pKi in assay [1] of 6.99.
For `CC(C)Cc1ccc([C@@H](C)C(=O)O)cc1` [(R)-IBUPROPHEN], the pKi in assay [2] is 7.95.
In assay [1], `O=C(/C=C/c1ccccc1)n1ccc2ccccc21` gave a pKi of 7.80.
The same measure, in the same setting: next, `COc1ccc(/C=C/C(=O)n2ccc3cc(Br)ccc32)cc1`: 7.60.
